Most compounds without a hit are left out; they make up all but 3.8% or so of the library.
KCNQ1 block: blocks the human KCNQ1 potassium channel; P51787; CHO-K1 KCNQ1, FluxOR thallium flux fluorescence; hits give high values; B-score at 10 µM; 310,000 compounds, 1.3% hits;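 active = compounds whose thallium flux B-score, printed positive for inhibition, exceeds three library SD while starting fluorescence stays within three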;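 also: channel opened by potassium depolarization with thallium stimulus after 20 min compound exposure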
hERG rescue: hERG (human) protection from proarrhythmic block. Q12809. activation (rescue from dofetilide block), less the hit threshold, % at 10 µM. CHO-hERG, FluxOR thallium flux, dofetilide IC70 present. 310,000 compounds, 0.51% hits;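 active = activation above the mean of controls blocked by dofetilide plus 5 SD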;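 also: thallium influx through hERG after potassium depolarization seen as dye fluorescence rise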
Target sequence (Q12809 whole entry, looked up): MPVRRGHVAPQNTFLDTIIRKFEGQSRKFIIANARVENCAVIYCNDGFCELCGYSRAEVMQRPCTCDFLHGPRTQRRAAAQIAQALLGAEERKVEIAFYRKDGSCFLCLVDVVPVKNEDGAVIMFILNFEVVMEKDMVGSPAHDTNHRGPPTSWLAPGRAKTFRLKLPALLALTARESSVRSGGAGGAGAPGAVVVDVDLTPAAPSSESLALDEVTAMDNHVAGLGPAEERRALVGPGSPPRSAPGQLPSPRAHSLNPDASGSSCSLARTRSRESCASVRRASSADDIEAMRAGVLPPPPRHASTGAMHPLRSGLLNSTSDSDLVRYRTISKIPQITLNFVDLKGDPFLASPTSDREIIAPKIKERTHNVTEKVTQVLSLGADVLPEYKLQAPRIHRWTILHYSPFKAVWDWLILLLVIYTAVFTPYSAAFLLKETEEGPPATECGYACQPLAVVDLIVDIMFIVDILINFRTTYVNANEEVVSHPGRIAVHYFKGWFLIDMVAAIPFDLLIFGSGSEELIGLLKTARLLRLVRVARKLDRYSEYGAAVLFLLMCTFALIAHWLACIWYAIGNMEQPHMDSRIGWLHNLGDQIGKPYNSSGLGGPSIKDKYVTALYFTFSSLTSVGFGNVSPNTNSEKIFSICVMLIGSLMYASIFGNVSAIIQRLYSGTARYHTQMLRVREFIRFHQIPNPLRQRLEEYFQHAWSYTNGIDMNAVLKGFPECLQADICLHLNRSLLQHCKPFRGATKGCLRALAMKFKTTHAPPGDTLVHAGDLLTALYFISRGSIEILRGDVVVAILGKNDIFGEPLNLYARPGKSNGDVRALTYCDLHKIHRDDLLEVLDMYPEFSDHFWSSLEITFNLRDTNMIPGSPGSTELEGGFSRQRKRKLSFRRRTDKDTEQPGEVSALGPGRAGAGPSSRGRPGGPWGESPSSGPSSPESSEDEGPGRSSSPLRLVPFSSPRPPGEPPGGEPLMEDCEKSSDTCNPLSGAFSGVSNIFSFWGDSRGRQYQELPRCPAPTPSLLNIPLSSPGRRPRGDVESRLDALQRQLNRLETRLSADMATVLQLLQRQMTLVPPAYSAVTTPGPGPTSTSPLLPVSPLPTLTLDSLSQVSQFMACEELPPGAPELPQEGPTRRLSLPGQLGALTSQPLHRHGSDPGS
Kir21 block: blocks the mouse Kir2.1 inward-rectifier potassium channel | P35561 | HEK293-Kir2.1, FluxOR thallium flux fluorescence; hits give low values | B-score at 10 µM | 310,000 compounds, 0.85% hits | AID 1672;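 active = fluorescence ratio B-score at or below minus 3 SD of library scores, with starting-brightness B-score within 2 SD, cut at about -4.2 in these data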;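 also: channel flux triggered by added potassium and thallium sulfate stimulus; B-score of peak minus minimum fluorescence over baseline after thallium stimulus; more negative B-score means stronger Kir2.1 block with less thallium influx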
KCNK9 block: human KCNK9 channel inhibition | Q9NPC2 | HEK293 KCNK9, FluxOR thallium flux fluorescence; hits give low values | B-score at 10 µM | 310,000 compounds, 1.2% hits | AID 488922;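 active = ratio B-score over 3 SD below the library mean, with starting fluorescence within 5 SD of its mean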;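 also: negative B-score means less thallium flux so channel inhibition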
KCNQ1 act: potentiators or activators of human KCNQ1 potassium channel; P51787; CHO-K1 KCNQ1, thallium flux FluxOR fluorescence; hits give high values; B-score at 10 µM; 310,000 compounds, 0.35% hits;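 active = fluorescence ratio B-score, a plate-corrected score, at least three library SD, with initial intensity B-score within 5 SD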
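Schedule – 37 °C overnight plating, 90-min dark dye load, 20-min compound pretreatment · System – stable KCNQ1 CHO-K1 line · Probe or stimulus – thallium- and potassium-containing depolarizing buffer · Measured by – kinetic FluxOR fluorescence, 10 s baseline plus 110 s post-stimulus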
KCNK3 block: human KCNK3 channel inhibition, primary screen | CHO-KCNK3 thallium flux, FluxOR fluorescence; hits give low values | AID 602410 | O14649 | 340,000 compounds, 0.84% hits | B-score at 10 µM;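 active = B-score under library mean minus 4 SD, starting fluorescence ratio at most library mean plus 5 SD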;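 also: more negative B-score means stronger inhibition of thallium flux through KCNK3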
KCNK9 block conf: confirmation of human KCNK9 potassium channel inhibitors; 4,900 compounds, 43% hits; shares compounds with KCNK9 block; HEK293 KCNK9 cells, FluxOR thallium flux fluorescence; AID 492992; inhibition, % at 10 µM;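 active = thallium signal inhibited by more than 5 SD of the compound-free buffer control wells, on both duplicate plates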;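 also: 0% = assay buffer control wells without compound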
Kir21 sel: selectivity of KCNK9 modulators against mouse Kir2.1; shares compounds with KCNK9 block; 4,900 compounds, 4% hits; inhibition, % at 10 µM; Kir2.1 cells, FluxOR thallium flux fluorescence; AID 492993;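 active = thallium signal drop more than 5 SD beyond the mean of the no-compound control wells, seen in both duplicate plates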;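 also: signal is fluorescence rise after thallium addition divided by baseline fluorescence; plate controls were assay buffer only for no effect and full block by chlorpromazine control for full effect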
KCNK9 uninduced: second check of KCNK9 modulator effects in non-induced HEK293 cells; FluxOR thallium flux; inhibition, % at 10 µM; shares compounds with KCNK9 block; 4,900 compounds, 40% hits;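 active = thallium signal drop beyond 5 SD of the untreated control mean, on both duplicate plates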;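 also: plate controls were buffer only IC0 wells for no effect and SID17386958 at its maximal inhibitory level for full effect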
KCNK3 confirm: confirmation of human KCNK3 two-pore domain potassium channel inhibitors. 2,400 compounds, 99% hits. AID 651638. CHO-KCNK3 thallium flux, FluxOR fluorescence; 0% buffer, 100% carvedilol maximal block. ratio percent of control, % at 10 µM. shares compounds with KCNK3 block;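 active = ratio percent of control, averaged over triplicates, above buffer control mean plus 5 SD, cut at about 64% in these data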;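 also: ratio is the fluorescence rise from min to max over baseline after thallium stimulus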
KCNK3 uninduced: activity in cells without induced KCNK3 expression; shares compounds with KCNK3 block; 2,400 compounds, 40% hits; non-induced KCNK3 parental cells, FluxOR thallium flux; hits give low values; thallium flux ratio (lower = more inhibition) at 10 µM; AID 651747;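 active = thallium flux ratio, averaged over three wells, more than 5 SD below the buffer control mean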;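 also: host cells are CHO cells without KCNK3 induction; ratio is peak minus trough fluorescence over baseline then normalized to buffer controls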
Active calls of the source: *; i = inactive; · = no result given.

SMILES	KCNQ1 block	hERG rescue	Kir21 block	KCNK9 block	KCNQ1 act	KCNK3 block	KCNK9 block conf	Kir21 sel	KCNK9 uninduced	KCNK3 confirm	KCNK3 uninduced
COc1ccccc1Cn1c(-c2ccccc2OC)nc2ccccc21	i	-13.7	0.98	-11.3*	i	-9.12*	25.5%*	i	47.5%*	109.3*	i
Cc1cc(C)nc(NC(=NCCc2c[nH]c3ccccc23)NC(=O)c2ccco2)n1	i	-20.6	1.91	-15.2*	i	-9.01*	30.0%*	i	i	134.7*	0.152*
O=C(NC1CCSc2ccccc21)c1ccc(Cl)c(S(=O)(=O)N2CCOCC2)c1 (stereo not given)	i	-6.9	0.55	i	i	i	·	·	·	·	·
CSc1ccccc1NC(=O)c1cc(-c2cccnc2)nc2ccc(Br)cc12	i	-8.6	-0.1	i	i	-12.8*	·	·	·	109.3*	0.147*
Oc1cc2c(cc1CN1CCN(c3cccc(C(F)(F)F)c3)CC1)CCC2	i	-13.8	0.56	i	i	-9.39*	·	·	·	100.0*	0.147*
CN(CC(=O)Nc1cc(Cl)cc(Cl)c1)Cc1cccs1	i	-3.5	-2.25	-14.2*	i	-13*	63.0%*	i	44.0%*	122.0*	0.158*
Cc1c(Br)cccc1NC(=O)c1sccc1-n1cccc1	i	2.6	0.05	i	i	i	·	·	·	·	·
CCN1c2ccccc2-c2nc3ccccc3n2C1c1ccco1 (stereo not given)	i	-17.2	-6.37*	-9.12*	i	-9.24*	40.0%*	28.5%*	44.0%*	128.3*	0.14*
CC(C)(C)n1nnnc1C(c1cccs1)N1CCCC2(CCCCC2)C1 (stereo not given)	i	-5.2	2.37	-17.1*	i	-9.13*	40.0%*	i	39.5%*	125.3*	0.13*
Cc1cc(C)cc(NC(=O)c2ccc(Cn3nc(C)c(Cl)c3C)o2)c1	i	-13.1	0.55	-10.2*	i	-9.4*	i	i	i	137.3*	0.115*
COc1cccc(-c2nn(-c3ccccc3)cc2C(=O)Nc2nccs2)c1	6*	-10.6	-0.7	-15.2*	i	-10.5*	35.0%*	i	i	99.7*	0.122*
CCn1cc(C2N3CC4(C)CN2CC(C)(C3)C4=O)c2ccccc21 (stereo not given)	i	-16.2	0.06	i	i	i	·	·	·	·	·
CC(Sc1cccc[n+]1[O-])C(=O)Nc1cccc([N+](=O)[O-])c1 (stereo not given)	i	-4.4	0.01	i	i	i	·	·	·	·	·
CCCCN(CCCC)CC(O)COc1ccccc1C(=O)Nc1ccccc1 (stereo not given)	i	-9.5	-0.96	-11*	i	-10.5*	50.0%*	i	39.5%*	112.3*	i
COc1cc(O)cc2c1[C@@H]1Oc3c(ccc(O)c3CC=C(C)C)[C@@H]1CO2	i	-25.6	-5.15*	-11.6*	i	i	54.0%*	i	i	136.7*	0.124*
COc1ccccc1NC(=S)NC(=O)CCCOc1ccc(Cl)cc1Cl	i	-1.5	-0.85	-23.2*	i	-10.1*	58.0%*	i	30.5%*	116.7*	i
COc1ccc(C2c3ccc4ccccc4c3Oc3ncn(CCCO)c(=N)c32)cc1 (stereo not given)	i	-19.8	-2.93	i	i	i	·	·	·	·	·
COc1ccccc1C1CCN(C(=O)c2ccccc2)CC1	i	-8.7	0.01	i	i	i	·	·	·	·	·
CCOC(=O)c1c(NC(=O)CSc2nnc(C)s2)sc2c1CCCCC2	i	-1.3	0.1	-9.4*	i	-9.75*	37.0%*	i	47.5%*	121.0*	0.159*
Cc1ccc(C(=O)C(C)OC(=O)Cn2cnc3c2c(=O)n(C)c(=O)n3C)cc1 (stereo not given)	i	-12.7	-0.14	i	i	i	·	·	·	·	·
O=C(CSc1ccc2nnc(CCNC(=O)c3ccc(F)cc3)n2n1)NCc1ccco1	i	-0.9	-2.91	i	i	i	·	·	·	·	·
Cc1cccc(C)c1NC(=S)Nc1c(C)n(C)n(-c2ccccc2)c1=O	i	-3.6	1.51	i	i	i	·	·	·	·	·
Cc1nc2cc(NC(=O)c3ccco3)ccc2n1C	i	-10.4	-0.67	i	i	i	·	·	·	·	·
CCN(c1ccccc1)S(=O)(=O)c1ccc(N)c(OC)c1	i	-11.8	-0.63	i	i	i	·	·	·	·	·
O=C(NCCCCc1ccccc1)c1ccccc1Cl	i	-10.4	0.43	i	i	i	·	·	·	·	·
SMILES	KCNQ1 block	hERG rescue	Kir21 block	KCNK9 block	KCNQ1 act	KCNK3 block	KCNK9 block conf	Kir21 sel	KCNK9 uninduced	KCNK3 confirm	KCNK3 uninduced
CCOc1ccccc1C(=O)Nc1cc2c(cc1N1CCCC1)n(CC)c(=O)n2CC	i	-28.7	-1.82	-13.9*	i	-8.78*	51.0%*	i	22.5%*	101.0*	i
O=C(c1ccc2nc(N3CCOCC3)sc2c1)N1CCC(Cc2ccccc2)CC1	i	-13.5	-1.2	i	i	i	i	i	i	·	·
COc1ccc(CCNC(=O)COC(=O)c2ccccn2)cc1	·	·	·	·	·	i	·	·	·	·	·
O=C(N/C(=C\c1ccc2c(c1)OCO2)C(=O)N1CCOCC1)c1ccccc1Br	i	-9.4	-0.21	i	i	i	·	·	·	·	·
CCN(C(=O)c1c(-c2ccccc2Cl)noc1C)C1CCCCC1	i	-9.8	-2.97	-9.08*	i	-11.9*	49.5%*	i	33.0%*	107.3*	i
CCc1ccc(/C=c2\s/c(=C\C(=O)C(C)(C)C)[nH]c2=O)cc1	i	3.8	0.73	i	i	i	·	·	·	·	·
O=C(c1ccc2ccccc2c1)C1CCCN(C(=O)c2noc3c2CCCC3)C1 (stereo not given)	i	-18.8	0.58	i	i	i	i	i	i	·	·
Cc1c(C(=O)N(C)C2CCCCC2)sc2ncnc(N3CCN(c4ccccc4)CC3)c12	i	-7.5	0.17	i	i	i	i	i	i	·	·
CCc1ccc(N=C2NC(=O)/C(=C/c3ccc(OCC(=O)O)c(OC)c3)S2)cc1	i	-2.8	-1.95	i	i	i	i	i	i	·	·

Compound activity as filed in PubChem BioAssay.
